Test results reported in ChEMBL document CHEMBL4706573, “Synthesis and evaluation of thiophene based small molecules as potent inhibitors of Mycobacterium tuberculosis” (Eur J Med Chem, 2020).
≈ marks a conversion by molar mass, not a printed value. Calls of active or inactive are those of the source. The calls are words filed in the database; no cut-off is given here.

Experiments:
THP-1 = test: Cytotoxicity against human THP-1 cells assessed as reduction in cell viability measured after 96 hrs by WST1 assay; format: cell-based; settings: thp-1, 96 h
Summary of the method: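 THP-1 cells seeded at 20,000/well with 20 ng/ml PMA for 48 h. Cells then washed and rested 24 h in RPMI with 10% FBS. Drug dilutions in RPMI complete medium added in triplicate for 96 h. Viability read by WST-1 reagent after a 30 min incubation.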

[1] = test system: Mycobacterium tuberculosis; test: Antimycobacterial activity against Mycobacterium tuberculosis H37Rv after 10 to 14 days; format: functional; settings: time 10-14 day
Summary of the method: (§1)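 MIC99 determined in whole cells, tested in triplicate with INH as the positive control. Strains were wild-type, pMV306, pMV306-pks13 and INH-resistant mc2 497. Susceptibility was scored relative to the parental strain: S where the MIC99 was at most 2x the parental MIC99.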

[2] = test system: Mycobacterium tuberculosis; test: Antimycobacterial activity against Mycobacterium tuberculosis H37Rv; format: functional
[3] = test system: Mycobacterium tuberculosis; test: Antimycobacterial activity against Mycobacterium tuberculosis H37Ra measured up to 7 days; format: functional; settings: 168 h, time day <=7
[4] = test system: Mycobacterium tuberculosis; test: Antimycobacterial activity against Mycobacterium tuberculosis expressing pMV306-pks13 after 10 to 14 days; format: functional, organism-based; settings: time 10-14 day; summary of the method: as §1
[5] = test system: Mycobacterium tuberculosis; test: Antimycobacterial activity against Mycobacterium tuberculosis expressing pMV306 after 10 to 14 days; format: functional, organism-based; settings: time 10-14 day; summary of the method: as §1
[6] = test system: Mycobacterium tuberculosis; test: Antimycobacterial activity against Mycobacterium tuberculosis H37Rv assessed as FICI in presence of pretomanid by checkerboard assay; format: functional
Summary of the method: (§2)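 Two-drug checkerboard: lead compound serially diluted twofold along one axis, cross-diluted twofold with a TB drug (RIF, INH, LEVO, BDQ or PA-824) to form combinations. FICI calculated for each combination.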

[7] = test system: Mycobacterium tuberculosis; test: Antimycobacterial activity against Mycobacterium tuberculosis infected in human THP-1 cells assessed as reduction in intracellular bacterial growth at 10 times MIC99 incubated for 4 days followed by 10-fold serial dilution and measured after 3 to 4 weeks relative to control; format: functional; settings: time 32 day
Summary of the method: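 THP-1 cells infected and then washed twice with 1x PBS. Infected macrophages overlaid with RPMI containing drug for 4 days. Lysed on day 0 and day 4 with 1x PBST (0.1% Triton X-100). Tenfold serial dilutions plated on MB 7H11 agar, incubated at 37 °C for 3-4 weeks, then CFU counted. INH used as control.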

[8] = test system: Mycobacterium tuberculosis; test: Antimycobacterial activity against Mycobacterium tuberculosis H37Rv assessed as FICI in presence of levofloxacin by checkerboard assay; format: functional; summary of the method: as §2
[9] = test system: Mycobacterium tuberculosis; test: Antimycobacterial activity against early-logarithmic cultures of Mycobacterium tuberculosis H37Rv assessed as reduction in bacterial load at 10 times MIC99 incubated for 7 days followed by 10-fold serial dilution and measured after 2 to 4 weeks; format: functional; settings: time 2-5 weeks
Summary of the method: (§3)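 Early-logarithmic culture (OD600nm ~0.2) exposed to 10x MIC99 for 7 days. Bacteria then counted as CFU and compared with untreated samples. INH used as control.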

[10] = test system: Mycobacterium tuberculosis; test: Ratio of MIC99 for antimycobacterial activity against Mycobacterium tuberculosis H37Rv to MIC99 for antimycobacterial activity against Mycobacterium tuberculosis H37Rv in presence of bedaquiline; format: functional; summary of the method: as §2
[11] = test system: Mycobacterium tuberculosis; test: Antimycobacterial activity against Mycobacterium tuberculosis H37Rv assessed as FICI in presence of isoniazid by checkerboard assay; format: functional; summary of the method: as §2
[12] = test system: Mycobacterium tuberculosis; test: Antimycobacterial activity against Mycobacterium tuberculosis H37Rv assessed as FICI in presence of rifampicin by checkerboard assay; format: functional; summary of the method: as §2
[13] = test system: Mycobacterium tuberculosis; test: Antimycobacterial activity against Mycobacterium tuberculosis H37Rv assessed as FICI in presence of bedaquiline by checkerboard assay; format: functional; summary of the method: as §2
[14] = test system: Mycobacterium tuberculosis; test: Antimycobacterial activity against early-logarithmic cultures of Mycobacterium tuberculosis H37Rv assessed as bacterial killing at 10 times MIC99 incubated for 7 days followed by 10-fold serial dilution and measured after 2 to 4 weeks; format: functional; settings: time 2-5 weeks; summary of the method: as §3
[15] = Inhibition of N-terminal His-tagged Mycobacterium tuberculosis PtpB expressed in Escherichia coli BL21 (DE3)-CodonPlus cells using DiFMUP as substrate measured after 45 mins by spectrofluorimetric method

SMILES | Activity (THP-1) [µM] | MIC99 [1] [µM] | also measured
COC(=O)c1cc(-c2ccc(F)cc2)sc1NC(=O)N1CCCCC1 | > 50 | > 10 | 
CCOC(=O)c1c(NC(=O)c2c(F)c(F)c(F)c(F)c2F)sc(C(N)=O)c1C |  |  | MIC [2]: 0.5 µM (≈ 0.211 µg/mL)
COC(=O)c1cc(-c2ccc(F)cc2)sc1NC(=O)NC1CC1 | > 50 | > 10 | 
COC(=O)c1cc(-c2ccc(F)cc2)sc1NC(=O)NC(C)C | > 50 | > 10 | 
CCOC(=O)c1cc(-c2ccccc2)sc1NC(=O)NC(C)C | > 50 | 1.56 (≈ 0.519 µg/mL) | 
CCOC(=O)c1cc(-c2ccccc2)sc1NC(=O)NCc1ccccc1 | > 50 | > 10 | 
COc1ccc([C@@H](c2ccc(OCCN(C(C)C)C(C)C)cc2)c2cccs2)cc1 |  |  | MIC [3]: 3.12 µM (≈ 1.32 µg/mL)
CCOC(=O)c1cc(-c2ccccc2)sc1NC(=O)CBr | > 50 | 0.78 (≈ 0.287 µg/mL) | Activity [4]: Active; Activity [5]: Active
COC(=O)c1ccsc1NC(=O)CCl | > 50 | 0.19 (≈ 0.0444 µg/mL) | fractional inhibitory concentration index (FICI) [6]: 1; fold change (FC) [7]: 2.5; fractional inhibitory concentration index (FICI) [8]: 0.562; FC [9]: 10; Ratio [10]: 4; Activity [4]: Active; Activity [5]: Active; fractional inhibitory concentration index (FICI) [11]: 0.75; fractional inhibitory concentration index (FICI) [12]: 0.75; fractional inhibitory concentration index (FICI) [13]: 0.5
NNC(=O)c1ccncc1 [ISONIAZID] | > 50 | 0.19 (≈ 0.0261 µg/mL) | fold change (FC) [7]: 200; Activity [4]: Active; Activity [14]: >4 log10CFU; Activity [5]: Active
O=C(O)C(=O)N(Cc1cccc(Cl)c1)Cc1ccc(S(=O)(=O)NCCC(c2ccccc2)c2ccccc2)s1 |  |  | IC50 [15]: 0.4 µM
CCOC(=O)c1c(NC(=O)c2c(F)c(F)c(F)c(F)c2F)sc2c1CCCCC2 |  |  | MIC [2]: 1 µM (≈ 0.433 µg/mL)
CCOC(=O)c1cc(-c2ccccc2)sc1NC(=O)c1ccccc1 | > 50 | > 10 | 
CCOC(=O)c1cc(-c2ccccc2)sc1NC(=O)N1CCCCC1 | > 50 | > 10 | 
CCN(CC)C(=O)Nc1sc(-c2ccc(F)cc2)cc1C(=O)OC | > 50 | > 10 | 
CCOC(=O)c1cc(-c2ccccc2)sc1NC(=O)Nc1ccccc1 | > 50 | > 10 | 
CCOC(=O)c1cc(-c2ccccc2)sc1NC(=O)N(C)C | > 50 | > 10 | 
COC(=O)c1cc(-c2ccc(F)cc2)sc1NC(=O)N1CCCC1 | > 50 | > 10 | 
CCOC(=O)c1cc(-c2ccccc2)sc1NC(=O)c1cccnc1 | > 50 | > 10 | 
COC(=O)c1cc(-c2cc(F)cc(F)c2)sc1NC(=O)CCl | > 50 | 0.78 (≈ 0.27 µg/mL) | Activity [4]: Active; Activity [5]: Active

SMILES | Activity (THP-1) [µM] | MIC99 [1] [µM] | also measured
CCOC(=O)c1cc(-c2ccccc2)sc1N | > 50 | > 10 | 
COC(=O)c1cc(-c2cc3ccccc3s2)sc1NC(=O)CCl | > 50 | 0.78 (≈ 0.285 µg/mL) | Activity [4]: Active; Activity [5]: Active
CCOC(=O)c1cc(-c2ccccc2)sc1NC(=O)c1ccc(C)cc1 | > 50 | > 10 | 
CCOC(=O)c1cc(-c2ccccc2)sc1NC(=O)NC | > 50 | > 10 | 
CCOC(=O)c1cc(-c2ccccc2)sc1NC(=O)NC1CC1 | > 50 | 1.56 (≈ 0.515 µg/mL) | 
COC(=O)c1cc(-c2ccccc2)sc1NC(=O)CCl | > 50 | 0.19 (≈ 0.0589 µg/mL) | fractional inhibitory concentration index (FICI) [6]: 0.625; fold change (FC) [7]: 5; fractional inhibitory concentration index (FICI) [8]: 0.562; FC [9]: 10; Ratio [10]: 8; Activity [4]: Active; Activity [5]: Active; fractional inhibitory concentration index (FICI) [11]: 0.562; fractional inhibitory concentration index (FICI) [12]: 0.625; fractional inhibitory concentration index (FICI) [13]: 0.25
CCOC(=O)c1cc(-c2ccccc2)sc1NC(=O)c1ccc(F)cc1 | > 50 | > 10 | 
CCOC(=O)c1cc(-c2ccccc2)sc1NC(=O)N1CCOCC1 | > 50 | > 10 | 
CCOC(=O)c1cc(-c2ccccc2)sc1NC(=O)N1CCCC1 | > 50 | > 10 | 
CCOC(=O)c1cc(-c2ccccc2)sc1NC(=O)c1ccc(C#N)cc1 | > 50 | > 10 | 
CCOC(=O)c1cc(-c2ccccc2)sc1NC(=O)N1CCN(C)CC1 | > 50 | > 10 | 
COC(=O)c1cc(-c2cccc(F)c2)sc1NC(=O)CCl | > 50 | 0.19 (≈ 0.0623 µg/mL) | Activity [4]: Active; Activity [5]: Active
COC(=O)c1cc(-c2ccc(C(F)(F)F)cc2)sc1NC(=O)CCl | > 50 | 0.39 (≈ 0.147 µg/mL) | Activity [4]: Active; Activity [5]: Active
COC(=O)c1cc(-c2ccc(F)cc2)sc1NC(=O)CCl | > 50 | 0.78 (≈ 0.256 µg/mL) | Activity [4]: Active; Activity [5]: Active
CO[C@H]1/C=C/O[C@@]2(C)Oc3c(C)c(O)c4c(O)c(c(/C=N/N5CCN(C)CC5)c(O)c4c3C2=O)NC(=O)/C(C)=C\C=C\[C@H](C)[C@H](O)[C@@H](C)[C@@H](O)[C@@H](C)[C@H](OC(C)=O)[C@@H]1C [RIFAMPIN] |  | 0.007 (≈ 0.00576 µg/mL) | 
CCOC(=O)c1cc(-c2ccccc2)sc1NC(=O)N(CC)CC | > 50 | 3.12 (≈ 1.08 µg/mL) | 
CCOC(=O)c1cc(-c2ccccc2)sc1NC(=O)Cc1ccccc1 | > 50 | > 10 | 
CCOC(=O)c1cc(-c2ccccc2)sc1NC(C)=O | > 50 | > 10 | 
CCOC(=O)c1cc(-c2ccccc2)sc1NC(N)=O | > 50 | > 10 | 
